ChEMBL document CHEMBL1123923, “Steroidal silicon side-chain analogues as potential antifertility agents” (1987)

organism: Rattus norvegicus; experiment: Antifertility activity measured as minimum protective dose for prevention of pregnancy in rats; assay type: functional; parameters: unit not given here
Outline: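 Oral dosing in adult cycling female rats selected in the proestrous phase, 10 animals per dose, with treatment starting on the day of proestrus.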

| SMILES | Antifertility potency |
| --- | --- |
| C[C@]12CC[C@@H]3c4ccc(O)cc4CC[C@H]3[C@@H]1CC[C@@]2(O)/C=C/[Si](c1ccccc1)(c1ccccc1)c1ccccc1 | 0 |
| CCCC[Si](C=C[C@]1(O)CC[C@H]2[C@@H]3CCc4cc(O)ccc4[C@H]3CC[C@@]21C)(CCCC)CCCC | 0 |
| C=C([C@]1(O)CC[C@H]2[C@@H]3CCc4cc(O)ccc4[C@H]3CC[C@@]21C)[Si](CCCC)(CCCC)CCCC | 0 |
| C[C@]12CC[C@@H]3c4ccc(O)cc4CC[C@H]3[C@@H]1CC[C@@]2(O)/C=C\[Si](C)(C)C | 5 |
| C[C@]12CC[C@@H]3c4ccc(O)cc4CC[C@H]3[C@@H]1CC[C@@]2(O)C#C[Si](C)(C)CCC(F)(F)F | 150 |
| C[C@]12CC[C@@H]3c4ccc(O)cc4CC[C@H]3[C@@H]1CC[C@@]2(O)C#C[Si](C)(CCl)CCl | 150 |
| CC(C)(C)[Si](C)(C)C#C[C@]1(O)CC[C@H]2[C@@H]3CCc4cc(O)ccc4[C@H]3CC[C@@]21C | 600 |
| C=C([C@]1(O)CC[C@H]2[C@@H]3CCc4cc(O)ccc4[C@H]3CC[C@@]21C)[Si](c1ccccc1)(c1ccccc1)c1ccccc1 | 0 |
| CCC[Si](C#C[C@]1(O)CC[C@H]2[C@@H]3CCc4cc(O)ccc4[C@H]3CC[C@@]21C)(CCC)CCC | 200 |
| CC[Si]1(C#C[C@]2(O)CC[C@H]3[C@@H]4CCc5cc(O)ccc5[C@H]4CC[C@@]32C)CCCCC1 | 200 |
| CCC(C#C[C@]1(O)CC[C@H]2[C@@H]3CCc4cc(O)ccc4[C@H]3CC[C@@]21C)(CC)CC | 0 |

molecular target: T1, Estrogen receptor (Rattus norvegicus) (UniProt P06211+Q62986); experiment: Oral estrogenic activity in 21 day old immature ovariectomized rats at 1000 ug; assay type: functional
Outline: (§1)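 Rats dosed orally with compound suspended in 0.5% (carboxymethyl)cellulose, 10 animals per dose, daily for 4 days starting on the day of ovariectomy. Autopsy on the day after the last dose. Read-outs were the increase in uterine weight and cornification of vaginal smears, taken from animals with open vaginas, compared against a standard estrogen.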

| SMILES | Estrogenic potency |
| --- | --- |
| CCCC[Si](C=C[C@]1(O)CC[C@H]2[C@@H]3CCc4cc(O)ccc4[C@H]3CC[C@@]21C)(CCCC)CCCC | 0 |
| CCC(C#C[C@]1(O)CC[C@H]2[C@@H]3CCc4cc(O)ccc4[C@H]3CC[C@@]21C)(CC)CC | 0 |

molecular target: T1, Estrogen receptor (Rattus norvegicus); experiment: Oral estrogenic activity in 21 day old immature ovariectomized rats at 200 ug; assay type: functional; outline: as §1

| SMILES | Estrogenic potency |
| --- | --- |
| C[C@]12CC[C@@H]3c4ccc(O)cc4CC[C@H]3[C@@H]1CC[C@@]2(O)/C=C/[Si](c1ccccc1)(c1ccccc1)c1ccccc1 | 0 |
| C=C([C@]1(O)CC[C@H]2[C@@H]3CCc4cc(O)ccc4[C@H]3CC[C@@]21C)[Si](c1ccccc1)(c1ccccc1)c1ccccc1 | 0 |

molecular target: T1, Estrogen receptor (Rattus norvegicus); experiment: Oral estrogenic activity in 21 day old immature ovariectomized rats at 500 ug; assay type: functional; outline: as §1

| SMILES | Estrogenic potency |
| --- | --- |
| C=C([C@]1(O)CC[C@H]2[C@@H]3CCc4cc(O)ccc4[C@H]3CC[C@@]21C)[Si](CCCC)(CCCC)CCCC | 0 |

organism: Rattus norvegicus; experiment: Separation of antifertility from estrogenic activity in rats was measured; assay type: functional

| SMILES | Separation |
| --- | --- |
| C[C@]12CC[C@@H]3c4ccc(O)cc4CC[C@H]3[C@@H]1CC[C@@]2(O)/C=C\[Si](C)(C)C | 10 |
| C[C@]12CC[C@@H]3c4ccc(O)cc4CC[C@H]3[C@@H]1CC[C@@]2(O)C#C[Si](C)(C)CCC(F)(F)F | 8 |
| C[C@]12CC[C@@H]3c4ccc(O)cc4CC[C@H]3[C@@H]1CC[C@@]2(O)C#C[Si](C)(CCl)CCl | 4 |
| CC(C)(C)[Si](C)(C)C#C[C@]1(O)CC[C@H]2[C@@H]3CCc4cc(O)ccc4[C@H]3CC[C@@]21C | 30 |
| CCC[Si](C#C[C@]1(O)CC[C@H]2[C@@H]3CCc4cc(O)ccc4[C@H]3CC[C@@]21C)(CCC)CCC | 8 |
| CC[Si]1(C#C[C@]2(O)CC[C@H]3[C@@H]4CCc5cc(O)ccc5[C@H]4CC[C@@]32C)CCCCC1 | 2.4 |

molecular target: T1, Estrogen receptor (Rattus norvegicus)

| SMILES | Estrogenic potency |
| --- | --- |
| C[C@]12CC[C@@H]3c4ccc(O)cc4CC[C@H]3[C@@H]1CC[C@@]2(O)/C=C\[Si](C)(C)C | 0.5 |
| C[C@]12CC[C@@H]3c4ccc(O)cc4CC[C@H]3[C@@H]1CC[C@@]2(O)C#C[Si](C)(C)CCC(F)(F)F | 19 |
| C[C@]12CC[C@@H]3c4ccc(O)cc4CC[C@H]3[C@@H]1CC[C@@]2(O)C#C[Si](C)(CCl)CCl | 39 |
| CC(C)(C)[Si](C)(C)C#C[C@]1(O)CC[C@H]2[C@@H]3CCc4cc(O)ccc4[C@H]3CC[C@@]21C | 20 |
| CCC[Si](C#C[C@]1(O)CC[C@H]2[C@@H]3CCc4cc(O)ccc4[C@H]3CC[C@@]21C)(CCC)CCC | 25 |
| CC[Si]1(C#C[C@]2(O)CC[C@H]3[C@@H]4CCc5cc(O)ccc5[C@H]4CC[C@@]32C)CCCCC1 | 85 |
